Assay results as given in publication PMC3321547 (Biochemistry, 2009).
Entries after “also recorded” stand apart in the source; their conditions may differ.

Legend:
kinesin head domains = details: ref [6], cited from earlier work
DKH346 = experiment: Inhibition of basal ATPase of monomeric DKH346; format: biochemical, Drosophila; details: 6.8 µM DKH346 (Fig. 3C)
How it was run: (§1)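 Heads were Drosophila kinesin residues 1–346 (for the artificial dimer, fused via a TSGG linker to the GCN4-p1 coiled coil) or 1–357. Basal ATPase was run at 25 °C in A25 buffer (pH 6.9) with […], 2 mM PEP and 0.25 mM NADH, coupled to PK/LDH, KCl as indicated. A340 was read, with turbidity correction where needed. Tail-peptide titrations were fit to the quadratic mutual-depletion equation.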

DKH412 [1] = experiment: Inhibition of mADP release; format: biochemical, Drosophila
K357SC = experiment: Inhibition of artificial dimer K357SC; format: biochemical, Drosophila; details: not shown
DKH412 [2] = experiment: Inhibition of basal steady state ATPase of DKH412 head dimer; format: biochemical, Drosophila; details: no added KCl, 7 µM DKH412 monomer
K346SC = experiment: Inhibition of basal ATPase of artificial dimer K346SC; format: biochemical, Drosophila; details: read-out: Kd, inhibition of basal ATPase; 6 µM K346SC monomer (Fig. 3C)
How it was run: as §1

DKH357 = experiment: Inhibition of basal ATPase of monomeric DKH357; format: biochemical, Drosophila; details: 13.3 µM DKH357
How it was run: as §1

[3] = Sedimentation of single constructs, 25 mM KCl; format: physicochemical; details: A25 buffer, 0.1 mM ATP, 4 °C

Nc1ncnc2c1ncn2[C@@H]1O[C@H](COP(=O)(O)OP(=O)(O)O)[C@@H](O)[C@H]1O [ADP]
rate of release as ADP (kinesin head domains; basal): ~ 0.01 s^−1

NF910-952: monomeric Drosophila kinesin tail peptide, residues 910-952, non-fusion version obtained by thrombin cleavage
inhibition of monomeric DKH346 (in words) (DKH346): only poorly inhibited | maximum extent of inhibition of mADP release (DKH412 [1]; 50 mM KCl, 25 °C, pH 6.9, 0.2 µM DKH412): 75% | maximum inhibition of mADP release (DKH412 [1]; no added KCl, A25 buffer pH 6.9, 25 °C, 0.2 µM DKH412): over 80% | stoichiometry of inhibition of K357SC (K357SC): half-site stoichiometry | stoichiometry of inhibition of basal ATPase (DKH412 [2]): 1 tail peptide per two head peptides | Kd (K346SC): 330 nM | inhibition of monomeric DKH357 (in words) (DKH357): only weakly inhibits; also recorded: not strongly inhibited

Nc1ncnc2c1ncn2[C@@H]1O[C@H](COP(=O)(O)OP(=O)(O)OP(=O)(O)O)[C@@H](O)[C@H]1O [ATP]
Km (kinesin head domains; read-out: KM for ATP, basal ATPase, absence of MTs): ~2.5 nM | net ATP binding and hydrolysis rate (kinesin head domains): ≥ 4e+06 M⁻¹ s⁻¹

DKH412: residues 1 to 412 of Drosophila kinesin with C-terminal HisTag; dimeric head construct
s20,w, centrifuged alone [3]: 5.2 S
